Published values collected from several papers.
Matrix: Caco-2

SMILES | conditions | Papp B→A [×10⁻⁶ cm/s]
N#Cc1ccc(C[C@H](Nc2ncc(-c3ccc(F)cc3)o2)C(=O)N2CCc3ccccc32)cc1 | 100 µM, 2 h | 200
Cc1cc(C)c(CNC(=O)c2cc(Cl)c3c(c2C)O[C@@](C)([C@H]2CC[C@H](N(C)C)CC2)O3)c(=O)[nH]1 | 100 µM | 16.3
CC(C)c1nc(N(C)S(C)(=O)=O)nc(-c2ccc(F)cc2)c1/C=C/[C@@H](O)C[C@@H](O)CC(=O)O | 5 µM, 2 h | 14.6
C[C@@H]1O[C@@H](O[C@H]2[C@H](Oc3cc(O)c4c(c3)O[C@H](c3ccc(O)cc3)CC4=O)O[C@H](CO)[C@@H](O)[C@@H]2O)[C@H](O)[C@H](O)[C@H]1O | 100 µg/mL, 2 h | 8.02
Cc1ccc(N(c2ccc(NC(=O)CN(C)c3ccccc3N3CCCC3=O)cc2)C(C)C)cc1 |  | 2.52
CC(C)NCC(O)COc1cccc2ccccc12 (stereo not shown) | 10 µM, 2 h | 20
C[C@H]1O[C@@H](O[C@H]2[C@@H](O)C[C@H](O[C@H]3[C@@H](O)C[C@H](O[C@H]4CC[C@@]5(C)[C@H](CC[C@@H]6[C@@H]5C[C@@H](O)[C@]5(C)[C@@H](C7=CC(=O)OC7)CC[C@]65O)C4)O[C@@H]3C)O[C@@H]2C)C[C@H](O)[C@@H]1O | 5 µM, 2 h | 17.9
COc1ccc([C@@H]2CC(=O)c3c(O)cc(O)cc3O2)cc1O | 100 µg/mL, 2 h | 21.4
N#Cc1ccc(C[C@H](NC(=O)Nc2ccc(F)cc2)C(=O)N2CCc3ccccc32)cc1 | 100 µM, 2 h | 218
COc1ccc(-c2coc3cc(O)cc(O)c3c2=O)cc1 | 100 µg/mL, 2 h | 21.2
CCCCCOC(=O)Nc1nc(=O)n([C@@H]2O[C@H](C)[C@@H](O)[C@H]2O)cc1F | 4 h | 14.3
O=c1cc(-c2ccccc2)oc2cc(O)c(O)c(O)c12 | 100 µg/mL, 2 h | 2.76
N#Cc1ccc(C[C@H](Nc2nnc(-c3ccc(F)cc3)s2)C(=O)N2CCc3ccccc32)cc1 | 100 µM, 2 h | 314
